High-throughput results from PubChem.
core dimer inh: HCV core protein dimerization inhibition. TR-FRET GST/Flag-core106 dimerization, 1536-well. actives 0.33% (n = 300,000). inhibition, % at 5 µM;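 active = inhibition above the mean of all tested compounds plus 3 SD, set per screening campaign, cut at about 45% in these data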
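System: GST/Flag-tagged HCV core106 proteins. Incubation: compound-protein-antibody incubation 4 h at 22.5 °C. Technique: HTRF with 340 nm excitation, 617/671 nm emission. Medium: KF-containing HEPES buffer, pH 7.45, DTT, CHAPS, BSA. Read-out: inhibition (%) from 671 over 617 nm ratio. Also added: Eu(K)-anti-GST 90 ng/mL plus XL665-anti-Flag 1 µg/mL.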
HSF1 inhib: HSF1 inhibition; actives 0.77% (n = 300,000); NIH3T3-HGL HSE-luciferase, MG132-induced, luminescence 8 h; stronger effect = lower value; activity change, negative = inhibition, % at 7.5 µM (by protocol); AID 2098;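 active = more than half of replicate wells show activity change below -50%, luminescence cut by over half; inconclusive = some wells, but at most half, below -50%; inactive = no replicate well below -50%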;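 note: luciferase reports HSF-1 transcriptional activity via heat shock element; 0% = median of DMSO wells and -100% = zero luminescence signal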
HSF-1 act: increases HSF-1 driven luciferase reporter signal; actives 1.7% (n = 300,000); activation, % at 9 µM; AID 504408; NIH3T3-HGL HSF-1 luciferase reporter, MG132, 8 h; 100% = twice DMSO control signal;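 active = mean replicate activation of at least 50% with a set share of replicates each reaching 50%; inconclusive = only one of those two conditions met; inactive = mean below 50% and too few replicates reaching it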;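 note: 0% = median of the neutral control wells and 100% = twice that signal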
HCV NS3 hel inh: inhibitors of Hepatitis C virus NS3 helicase | NS3 helicase DNA unwinding, Cy5 molecular beacon fluorescence | actives 0.56% (n = 290,000) | inhibition, % at 10.9 µM;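 active = inhibition above the mean of all tested compounds plus 3 SD, set per campaign, cut at about 35% in these data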;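 note: 0% = DMSO wells and 100% = thioflavine S control wells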
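Material: hepatitis C virus NS3 helicase domain fragment enzyme; measured by: Cy5 fluorescence, 0 and 60 min reads; control set: DMSO and thioflavine S; incubation: 60 min unwinding reaction at 25 °C after ATP addition; read-out basis: % inhibition from 60/0 min fluorescence ratio, DMSO 0%, thioflavine S 100%; repeats: singlicate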
HSP90 refold inh: inhibitors of HSP90 luciferase refolding in rabbit reticulocyte lysate. actives 0.91% (n = 290,000). luciferase refolding luminescence, 3 h. inhibition, % at 5.6 µM;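 active = inhibition above the screen-wide mean plus 3 SD, computed separately per campaign, cut at about 16% in these data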;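 note: 0% = DMSO wells and 100% = 60 µM geldanamycin wells; inhibitors lower the luminescence because luciferase stays unfolded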
DNA FID counter-1: counter-screen for HCV NS3 helicase inhibitors: DNA intercalator displacement; DNA fluorescent intercalator displacement, fluorescence; inhibition, % at 7.9 µM; actives 0.17% (n = 290,000); AID 1845;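 note: 0% = vehicle and 100% = reference compound; higher means more ethidium bromide displaced from hairpin DNA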
NS3 hel confirm: HCV NS3 helicase inhibition, confirmation assay; shares compounds with HCV NS3 hel inh; NS3 helicase DNA unwinding, Cy5 molecular beacon fluorescence; inhibition, % at 10.9 µM; actives 31% (n = 1,600); AID 1943;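 active = inhibition above the mean of all tested compounds plus 3 SD, cutoff set per campaign, cut at about 36% in these data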
DNA FID counter-2: intercalator displacement, NS3 helicase counter-screen; shares compounds with HCV NS3 hel inh; DNA fluorescent intercalator displacement, fluorescence; inhibition, % at 7.9 µM; actives 4% (n = 1,600); AID 1945;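 note: 0% = vehicle and 100% = reference compound; higher means more displacement of ethidium bromide from the DNA hairpin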
FID counter DR: counter-screen for HCV NS3 helicase inhibitors: DNA intercalator displacement dose response | shares compounds with HCV NS3 hel inh | fluorescent intercalator displacement from DNA, fluorescence | IC50, µM | 120 tested, under 10 active | AID 2172; call rule not given here
* hit, by the source's call; ? = inconclusive; . = no result shown. This is a sample that favours compounds with a hit; in the whole collection about 3.9% have one here. Cut-off read from the data, not from the text of the source, unless noted: active = inhibition above about 37%; inactive = the rest.

SMILES	core dimer inh	HSF1 inhib	HSF-1 act	HCV NS3 hel inh	HSP90 refold inh	DNA FID counter-1	NS3 hel confirm	DNA FID counter-2	others
CCN(CC)c1ccc(S(=O)(=O)Nc2cc(Cl)ccc2Cl)cc1NC(=S)NC(=O)C1CCCC1	34	3	33	58*	11	-33	23	-9
COc1ccc(N2CC(C(=O)NCCc3ccc(OC)c(OC)c3)CC2=O)cc1 (stereo unspecified)	1	-10	-7	3	3	-9	.	.
COC(=O)c1c(-c2ccc(C)cc2)csc1NC(=O)C1CC=CCC1C(=O)O (stereo unspecified)	2	5	13	39*	4	-42	53*	-22
COc1ccc(N=C2NC(=O)/C(=C\C=C\c3ccco3)S2)cc1	.	73	124*	46*	1	-16	36*	8	FID counter DR=>79
C#CCOc1ccc(/C=C2/C(=O)N(c3cccc(C(=O)O)c3)N=C2C)cc1OC	7	1	4	40*	14	-20	8	12
C=CCN1C(=O)/C(=c2\sc3nc(=O)c(Cc4ccc(OC)c(OC)c4)nn3c2=O)c2ccccc21	4	-7	-23	46*	0	-19	-2	-4
C=C(C)Cn1c(C)cc(C)c(S(=O)(=O)c2ccc(C)cc2)c1=O	12	-4	-8	-11	1	-27	.	.
COc1ccc(OCC(=O)Nc2ccc3c(c2)nc(CCn2ccccc2=O)n3C)cc1	4	10	52*	45*	1	-55	-16	-34
Cc1ccc(Nc2cc(C)nn2-c2nc(C)cc(=O)[nH]2)cc1	-4	-8	-8	39*	0	-32	-3	-30
Cc1ccccc1COc1ccc(-c2nnn(CC(=O)O)n2)cc1	.	-5	-13	40*	-3	-35	27	-15
O=C(Cc1ccc(Cl)cc1)Nc1ccccc1N1CCN(C(=O)c2ccccc2)CC1	10	10	8	-17	3	-44	.	.
COc1ccc(OC)c(-c2csc(NC(=O)C3=COCCO3)n2)c1	2	10	35	.	.	.	.	.
COC(=O)c1ccc(NC(=O)c2ccc3nccnc3c2)cc1	-4	5	11	-1	0	-10	.	.
CCCCn1c(=NC(=O)c2ccco2)c(C(=O)OCC)cc2c(=O)n3ccccc3nc21	15	0	5	11	5	-2	.	.
Cc1ccc(S(=O)(=O)Nc2nc3ccccc3s2)cc1	6	1	2	7	5	-15	.	.
C(=Nc1cccc2c(N=Cc3ccco3)cccc12)c1ccco1	-16	-6	-2	37*	6	-1	-15	20
COc1ccc(N(CC(=O)Nc2cccc(C)c2)S(=O)(=O)c2ccc(C)cc2)cc1OC	14	-3	18	92*	2	-19	-6	-3
O=C(O)c1cccc(Cn2c(Cl)c(/C=N/NC(=O)c3ccc(O)cc3)sc2=O)c1	5	5	19	0	-2	-23	.	.
Cc1ccccc1-c1cn(-c2ccccc2)c(=S)[nH]1	1	6	25	-3	5	-19	.	.
CCc1nc2ccccc2[nH]c1=O	-1	4	0	1	0	1	.	.
CC(=C\c1ccco1)/C=C1/SC(=S)N(CC(=O)O)C1=O	-2	-3	-3	45*	0	-24	3	-1
CCOc1ccc(NCc2cc3cc(OC)ccc3[nH]c2=O)cc1	-6	0	3	43*	11	-11	12	-6
O=C(NCC1CCCO1)c1cc(S(=O)(=O)N2CCCC2)c(Cl)cc1Cl (stereo unspecified)	2	-2	-5	83*	0	-13	-15	-6
Cn1c(=O)c2c(ncn2CC(=O)N2CCN(C(=O)c3ccco3)CC2)n(C)c1=O	0	-1	-8	1	3	-3	.	.
COc1ccccc1N1C(=O)CC(Nc2ccc(N3CCOCC3)cc2)C1=O (stereo unspecified)	-10	-3	4	28	2	-30	.	.
SMILES	core dimer inh	HSF1 inhib	HSF-1 act	HCV NS3 hel inh	HSP90 refold inh	DNA FID counter-1	NS3 hel confirm	DNA FID counter-2	others
COc1ccc(-n2c(=O)c3ccccc3c3ccccc3c2=O)c(OC)c1	2	-4	3	3	1	-12	.	.
Cc1ccccc1CN1C(=O)c2ccccc2S1(=O)=O	-10	-4	-13	2	2	-9	.	.
COc1cc(Nc2cc(C)nc3nc(C)nn23)cc(OC)c1OC	-2	-4	8	7	1	-8	.	.
CS(=O)(=O)N1CCC(Oc2cccc(C(=O)NCCCOc3cccnc3)c2)CC1	7	-2	-2	-2	-1	-26	.	.
CCOC(=O)C(=CNc1ccc(-c2ccco2)c(Cl)c1)C(=O)OCC	13	2	42	42*	-6	-25	14	-27
Cc1ccc(N2CCN(c3ncccc3[N+](=O)[O-])CC2)c(C)c1	-3	-2	0	3	6	-14	.	.
CCCOc1ccc(/C(O)=C2\C(=O)C(=O)N(c3ccccn3)C2c2ccccc2F)cc1C (stereo unspecified)	4	2	17	47*	-6	-38	94*	-31	FID counter DR=>79
O=C(Nc1nc(-c2ccco2)c(-c2ccco2)s1)C1CC(=O)N(c2ccc3c(c2)OCCO3)C1 (stereo unspecified)	32	-2	-15	40*	2	-13	72*	28	FID counter DR=>79
Cc1ccccc1NS(=O)(=O)c1cc(C(=O)Nc2cccc(N(C)S(C)(=O)=O)c2)ccc1C	-8	0	-1	-12	-1	-25	.	.
CCOC(=O)C(CC)(CCC(=O)OC)c1csc(Nc2ccccc2O)n1 (stereo unspecified)	1	-1	1	40*	1	-39	4	-23
Cc1cc2cc3c(cc2nc1SCC(=O)N1CCCC1)OCCO3	.	4	-2	-10	-2	-30	.	.
CCOC(=O)n1c(=O)n(C)c2ccc(Br)cc21	-1	-2	9	112*	0	-5	-3	6
Cc1ccc(NC(=O)CSc2nnc(-c3ccco3)c(-c3ccco3)n2)cc1	51*	14	22	42*	0	-6	87*	19
CCOC(=O)c1c(NC(=O)C2C3C=CC(C3)C2C(=O)O)sc2c1CCC(C)C2 (stereo unspecified)	13	-11	-10	37*	1	-30	75*	-31
Cc1nn(-c2ccc(Cl)cc2)c(=O)c2c(C)noc12	0	-5	-4	6	0	-1	.	.
COC(=O)[C@H](Cc1ccccc1)NC(=O)N(C)Cc1ccccc1	-4	-22	-37	0	-4	-12	.	.
